Data set [1] has as its target Prostaglandin E2 receptor EP2 subtype (Homo sapiens, UniProt P43116). The data set is described as follows: Binding affinity to EP2 receptor.
Data set [2] deals with Prostaglandin E2 receptor EP4 subtype (Homo sapiens, UniProt P35408). Nature of the data set: Binding affinity to EP4 receptor.
For data set [3], the target named is T1, Prostaglandin E2 receptor EP1 subtype (Homo sapiens, UniProt P34995).
T1 sequence (P34995 whole entry): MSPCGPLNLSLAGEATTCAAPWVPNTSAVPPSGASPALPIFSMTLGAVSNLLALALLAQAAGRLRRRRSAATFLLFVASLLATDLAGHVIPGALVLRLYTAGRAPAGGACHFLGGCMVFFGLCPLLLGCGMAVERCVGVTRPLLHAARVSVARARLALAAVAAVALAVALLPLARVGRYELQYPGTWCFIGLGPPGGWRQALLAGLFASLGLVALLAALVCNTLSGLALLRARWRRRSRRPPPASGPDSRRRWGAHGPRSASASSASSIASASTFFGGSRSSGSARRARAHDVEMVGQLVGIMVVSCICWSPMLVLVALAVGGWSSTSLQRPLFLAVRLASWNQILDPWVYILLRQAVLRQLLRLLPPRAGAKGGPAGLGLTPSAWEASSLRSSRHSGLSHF
Nature of the data set: Binding affinity to EP1 receptor.

The target in another data set is Prostacyclin receptor (Homo sapiens, UniProt P43119). The data set is described as follows: Binding affinity to IP receptor.
Prostacyclin receptor, sequence (P43119 whole entry): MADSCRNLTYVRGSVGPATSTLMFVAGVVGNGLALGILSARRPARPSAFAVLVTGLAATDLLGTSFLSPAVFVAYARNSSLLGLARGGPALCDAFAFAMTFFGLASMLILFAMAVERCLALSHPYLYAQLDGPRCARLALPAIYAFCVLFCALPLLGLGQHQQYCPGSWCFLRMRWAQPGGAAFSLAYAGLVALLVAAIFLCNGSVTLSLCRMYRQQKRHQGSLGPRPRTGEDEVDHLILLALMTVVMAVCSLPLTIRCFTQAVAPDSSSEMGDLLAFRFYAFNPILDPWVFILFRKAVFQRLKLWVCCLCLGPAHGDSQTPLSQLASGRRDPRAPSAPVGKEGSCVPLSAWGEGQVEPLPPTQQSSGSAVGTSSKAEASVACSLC
The target in data set [4] is Prostaglandin F2-alpha receptor (Homo sapiens, UniProt P43088). Nature of the data set: Binding affinity to FP receptor.
Prostaglandin F2-alpha receptor, sequence (P43088 whole entry): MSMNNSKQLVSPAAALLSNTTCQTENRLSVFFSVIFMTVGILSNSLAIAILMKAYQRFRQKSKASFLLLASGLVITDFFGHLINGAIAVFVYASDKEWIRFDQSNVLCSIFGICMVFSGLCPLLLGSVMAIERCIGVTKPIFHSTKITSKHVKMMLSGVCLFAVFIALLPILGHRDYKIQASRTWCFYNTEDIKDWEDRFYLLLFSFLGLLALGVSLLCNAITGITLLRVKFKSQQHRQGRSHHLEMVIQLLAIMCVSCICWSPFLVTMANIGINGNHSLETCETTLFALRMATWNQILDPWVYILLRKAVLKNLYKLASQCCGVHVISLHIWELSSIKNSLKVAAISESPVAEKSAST
Data set [5] in a line: Binding affinity to human recombinant PGD2 receptor subtype 1 by radioligand competition binding assay. In a few lines:
(§1)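 Radioligand competition binding on recombinant human receptors, DP1 or thromboxane TP receptor; Ki values reported.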
(In general: In a radioligand displacement assay an active substance lowers the binding of a labelled ligand.)

In data set [6] the target is T2, Prostaglandin E2 receptor EP3 subtype (Homo sapiens, UniProt P43115).
T2 sequence (P43115 whole entry): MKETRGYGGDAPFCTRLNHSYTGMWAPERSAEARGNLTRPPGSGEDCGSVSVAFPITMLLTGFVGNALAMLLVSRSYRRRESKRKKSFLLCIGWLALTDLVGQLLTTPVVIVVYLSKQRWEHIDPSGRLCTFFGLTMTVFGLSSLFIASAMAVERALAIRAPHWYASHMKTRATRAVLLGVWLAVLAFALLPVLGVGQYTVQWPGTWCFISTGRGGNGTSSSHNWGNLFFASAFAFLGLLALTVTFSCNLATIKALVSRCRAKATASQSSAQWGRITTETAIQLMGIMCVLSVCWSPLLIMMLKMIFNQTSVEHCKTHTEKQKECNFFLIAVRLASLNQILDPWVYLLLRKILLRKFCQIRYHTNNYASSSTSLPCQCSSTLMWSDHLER
The data set is described as follows: Binding affinity to EP3 receptor.

A further data set addresses T3, Thromboxane A2 receptor (Homo sapiens, UniProt P21731).
T3 sequence (P21731 whole entry): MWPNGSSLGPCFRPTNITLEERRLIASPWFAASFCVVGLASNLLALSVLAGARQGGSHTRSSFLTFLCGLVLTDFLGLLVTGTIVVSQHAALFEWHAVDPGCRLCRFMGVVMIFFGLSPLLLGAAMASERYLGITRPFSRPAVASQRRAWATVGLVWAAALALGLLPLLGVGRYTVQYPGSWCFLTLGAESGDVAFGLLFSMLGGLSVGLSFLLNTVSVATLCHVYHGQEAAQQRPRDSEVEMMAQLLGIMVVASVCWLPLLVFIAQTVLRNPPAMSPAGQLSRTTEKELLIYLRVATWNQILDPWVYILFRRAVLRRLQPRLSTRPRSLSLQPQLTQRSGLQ
The data set is described as follows: Binding affinity to human recombinant TP receptor by radioligand competition binding assay. In outline: as §1

The nature of data set [7]: Antagonist activity at PGD2 subtype 1 in human platelet rich plasma assessed as inhibition of PGD2-induced accumulation of cAMP. Format: functional. In outline: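 Blood from normal human volunteers; PRP prepared by centrifugation at 150g for 15 min. IBMX added (2 mM final) to block cAMP degradation. PRP samples preincubated 10 min at 37 °C with increasing compound concentrations in DMSO before PGD2 challenge. Reaction stopped with ethanol to lyse cells and extract cAMP. IC50 reported.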

A short description of data set [8]: Bioavailability in rat. Format: ADME, organism-based. The settings on record: in vivo.
Data set [9] can be described thus: Half life in rat. The settings on record: in vivo. It counts as ADME, organism-based.
Data set [10] has as its target T4, Prostaglandin D2 receptor 2 (Homo sapiens, UniProt Q9Y5Y4).
T4 sequence (Q9Y5Y4 whole entry): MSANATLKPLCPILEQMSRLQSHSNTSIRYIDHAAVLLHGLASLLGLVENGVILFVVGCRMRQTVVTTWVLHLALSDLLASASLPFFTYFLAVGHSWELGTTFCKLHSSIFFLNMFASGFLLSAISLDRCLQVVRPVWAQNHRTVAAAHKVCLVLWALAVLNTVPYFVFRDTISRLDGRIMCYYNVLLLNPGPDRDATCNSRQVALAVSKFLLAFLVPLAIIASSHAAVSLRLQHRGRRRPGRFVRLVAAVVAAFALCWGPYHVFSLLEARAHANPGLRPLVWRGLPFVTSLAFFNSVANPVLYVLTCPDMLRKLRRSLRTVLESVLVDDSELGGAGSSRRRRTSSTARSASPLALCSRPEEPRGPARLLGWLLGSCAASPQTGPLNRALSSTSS
Nature of the data set: Binding affinity to CRTH2 receptor.

Each structure is given as a SMILES string.

The text below walks through data of ChEMBL document CHEMBL1144743, “Identification of prostaglandin D2 receptor antagonists based on a tetrahydropyridoindole scaffold” (Bioorg Med Chem Lett, 2008).

What is called Ki is a measure of affinity in units of concentration, obtained from inhibition or displacement. For orientation: IC50 means the concentration that inhibits the measured activity by half. A word on the bioavailability: it is dose-corrected exposure relative to a reference, in per cent. The half-life is the time needed for the level to fall by half in the phase considered. A high value points to slow loss.

Prostaglandin E2 receptor EP4 subtype, sequence (P35408 whole entry): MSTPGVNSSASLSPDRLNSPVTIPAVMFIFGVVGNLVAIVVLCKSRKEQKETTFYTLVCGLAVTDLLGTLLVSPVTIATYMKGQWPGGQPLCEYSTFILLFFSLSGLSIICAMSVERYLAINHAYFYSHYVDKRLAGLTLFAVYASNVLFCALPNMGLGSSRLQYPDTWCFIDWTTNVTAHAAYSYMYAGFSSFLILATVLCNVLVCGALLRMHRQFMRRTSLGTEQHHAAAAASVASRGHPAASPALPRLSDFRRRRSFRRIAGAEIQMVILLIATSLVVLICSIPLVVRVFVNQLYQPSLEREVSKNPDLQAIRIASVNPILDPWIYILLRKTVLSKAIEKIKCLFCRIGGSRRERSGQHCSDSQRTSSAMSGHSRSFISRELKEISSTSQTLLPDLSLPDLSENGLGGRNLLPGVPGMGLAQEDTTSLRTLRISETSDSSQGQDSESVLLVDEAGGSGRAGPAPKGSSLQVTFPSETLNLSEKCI
Prostaglandin E2 receptor EP2 subtype, sequence (P43116 whole entry): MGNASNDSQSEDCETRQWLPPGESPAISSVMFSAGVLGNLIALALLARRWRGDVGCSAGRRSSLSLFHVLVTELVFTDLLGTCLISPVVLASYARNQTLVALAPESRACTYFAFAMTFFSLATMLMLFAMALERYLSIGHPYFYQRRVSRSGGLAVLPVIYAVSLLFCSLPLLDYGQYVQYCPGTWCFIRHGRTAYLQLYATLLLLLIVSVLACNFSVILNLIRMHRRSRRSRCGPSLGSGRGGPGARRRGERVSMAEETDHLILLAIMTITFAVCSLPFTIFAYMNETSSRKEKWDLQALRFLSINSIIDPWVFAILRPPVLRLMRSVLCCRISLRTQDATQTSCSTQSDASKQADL

Regarding `CS(=O)(=O)c1cc(F)cc2c1c(C(=O)c1ccc(Cl)cc1)c1n2CCC[C@H]1CC(=O)O`, the Ki was above 29.2 µM in [1]; above 16.1 µM in data set [2]; 2170 nM in data set [3]; above 22.5 µM at Prostacyclin receptor; above 24.8 µM in [4]; 36 nM in data set [5]. Further, the Ki in [6] is above 21.4 µM; on Thromboxane A2 receptor it was 7150 nM.

Consider `CC(C)C(O)c1cc(F)cc2c1c(Sc1ccc(Cl)cc1)c1n2CCC1CC(=O)O` (stereo not given), for which the Ki in [5] was determined as 7.9 nM; at Thromboxane A2 receptor it was 484 nM. Also, the IC50 in [7] is 509 nM.

Consider `CS(=O)(=O)c1cc(F)cc2c1c(C(=O)c1ccc(Cl)cc1)c1n2CCCCC1CC(=O)O` (stereo not given), for which the Ki in [5] was 1.4 nM; on Thromboxane A2 receptor, 675 nM. For the same compound, the IC50 in [7] amounted to 5.2 nM.

For `CC(=O)c1cc(F)cc2c1c(Sc1ccc(Cl)cc1)c1n2CCC1CC(=O)O` (stereo not given), the Ki in data set [5] came out at 3.6 nM; at Thromboxane A2 receptor, 674 nM. Besides, the 50% inhibitory concentration (IC50) in [7] came out at 101 nM.

For `O=C(O)CC1CCn2c1c(Sc1ccc(Cl)cc1)c1c(Br)cc(F)cc12` (stereo not given), the Ki in data set [5] worked out at 7.7 nM; at Thromboxane A2 receptor, 17 nM.

Consider `CC(O)c1cc(F)cc2c1c(Sc1ccc(Cl)cc1)c1n2CCC1CC(=O)O` (stereo not given), for which the Ki was 2.5 nM in [5] and 273 nM at Thromboxane A2 receptor. Further, the IC50 in [7] worked out at 56 nM.

`CS(=O)(=O)c1cc(F)cc2c1c(CCc1ccc(Cl)cc1)c1n2CCC1CC(=O)O` (stereo not given): the Ki in [5] came to 18.9 nM; at Thromboxane A2 receptor, 219 nM.

As for `O=C(O)CC1CCn2c1c(Sc1ccc(Cl)cc1)c1c(C3CC3)cc(F)cc12` (stereo not given), the figures for the Ki (in [5]; at Thromboxane A2 receptor) were 5.7 nM and 136 nM, respectively.

`CCC(CC)c1cc(F)cc2c1c(Sc1ccc(Cl)cc1)c1n2CCC1CC(=O)O` (stereo not given): the values for the Ki (in data set [5]; at Thromboxane A2 receptor) were 8.1 nM and 363 nM, respectively. For the same compound, in data set [7], the IC50 was 21.6 nM.

`CS(=O)(=O)c1cc(F)cc2c1c(Cc1ccc(Cl)cc1)c1n2CCC1CC(=O)O` (stereo not given): the Ki in data set [5] is 0.5 nM; at Thromboxane A2 receptor, 11.7 nM. Further, the IC50 in [7] was 4.7 nM.

Take `CS(=O)(=O)c1cc(F)cc2c1c(C(=O)c1ccc(Cl)cc1)c1n2CCC1CC(=O)O` (stereo not given): the values for the Ki (in [5]; on Thromboxane A2 receptor) were 6.9 nM and 6970 nM, respectively.

In the case of `CS(=O)(=O)c1cc(F)cc2c1c(-c1cccc(-c3ccccc3)c1)c1n2CCC1CC(=O)O` (stereo not given), the Ki in data set [5] came to 1.7 nM; at Thromboxane A2 receptor, 310 nM. Besides, in data set [7], the IC50 came out at 31.6 nM.

`CC(c1ccc(Cl)cc1)c1c2n(c3cc(F)cc(S(C)(=O)=O)c13)CCC2CC(=O)O` (stereo not given): the Ki in [5] was found to be 14.7 nM; on Thromboxane A2 receptor, 3190 nM.

On to `O=C(O)CC1CCn2c1c(Sc1ccc(Cl)cc1)c1ccc(F)cc12` (stereo not given), for which the Ki came to 132 nM in data set [5] and 17 nM on Thromboxane A2 receptor.

On to `CS(=O)(=O)c1cc(F)cc2c1c(Sc1ccc(Cl)cc1F)c1n2CCC1CC(=O)O` (stereo not given), for which the inhibition constant (Ki) in data set [5] amounted to 3.5 nM; on Thromboxane A2 receptor it was 198 nM. Moreover, the IC50 in data set [7] is 32.1 nM.

Take `CS(=O)(=O)c1cc(F)cc2c1c(C(=O)c1ccc(Cl)cc1)c1n2CCCC1CC(=O)O` (stereo not given): the bioavailability in [8] amounted to 100%. The same compound had a half-life in data set [9] of 264 min. The Ki came out at 3 nM in data set [5] and 513 nM at Thromboxane A2 receptor. Moreover, the 50% inhibitory concentration (IC50) in data set [7] turned out to be 4.6 nM.

Regarding `CC(C)c1cc(F)cc2c1c(Sc1ccc(Cl)cc1)c1n2CCC1CC(=O)O` (stereo not given), the results for the Ki (in data set [5]; at Thromboxane A2 receptor) were 2.4 nM and 46 nM, respectively. Also, in [7], the IC50 is 8.6 nM.

In the case of `CCC(OC)c1cc(F)cc2c1c(Sc1ccc(Cl)cc1)c1n2CCC1CC(=O)O` (stereo not given), the Ki in data set [5] was 1.1 nM; at Thromboxane A2 receptor, 200 nM. In addition, the IC50 in data set [7] amounted to 6.7 nM.

For `CS(=O)(=O)c1cc(F)cc2c1c(Sc1ccc3ccccc3c1)c1n2CCC1CC(=O)O` (stereo not given), the Ki in data set [5] was found to be 1.2 nM; at Thromboxane A2 receptor, 583 nM. In addition, the IC50 in data set [7] was found to be 40 nM.

As for `CS(=O)(=O)c1cc(F)cc2c1c(Sc1ccc(C(F)(F)F)cc1)c1n2CCC1CC(=O)O` (stereo not given), the Ki in data set [5] stood at 1.8 nM; at Thromboxane A2 receptor, 286 nM. The IC50 in data set [7] stood at 29.2 nM.

Consider `CS(=O)(=O)c1cc(F)cc2c1c(C(=O)c1ccc(Cl)cc1)c1n2CCC[C@@H]1CC(=O)O`, for which the inhibitory constant (Ki) in data set [1] was 3.4 µM; in [2], above 16.5 µM; in [10] it was 19.2 µM; in data set [3], 142 nM; on Prostacyclin receptor, above 21.2 µM; in [4] it was 21.1 µM. Besides, the values for the inhibition constant Ki (in [5]; in data set [6]; at Thromboxane A2 receptor) were 1 nM, 5.06 µM and 168 nM, respectively. Moreover, in data set [7], the IC50 amounted to 4.6 nM.

For `CSC(C)c1cc(F)cc2c1c(Sc1ccc(Cl)cc1)c1n2CCC1CC(=O)O` (stereo not given), the Ki turned out to be 1.6 nM in data set [5] and 27.5 nM at Thromboxane A2 receptor. The concentration for half-maximal inhibition (IC50) in data set [7] worked out at 4.1 nM.

`CS(=O)(=O)c1cc(F)cc2c1c(Sc1ccc(Cl)cc1)c1n2CCC1CC(=O)O` (stereo not given): the inhibition constant (Ki) in data set [5] stood at 1.3 nM; at Thromboxane A2 receptor, 226 nM. Moreover, the IC50 in data set [7] was 10.4 nM.

For `CCS(=O)(=O)c1cc(F)cc2c1c(Sc1ccc(Cl)cc1)c1n2CCC1CC(=O)O` (stereo not given), the figures for the Ki (in data set [5]; on Thromboxane A2 receptor) were 2.3 nM and 250 nM, respectively. Besides, the IC50 in [7] turned out to be 34 nM.
